Assay results published in ChEMBL document CHEMBL1129044, “Potent, selective tetrahydro-beta-carboline antagonists of the serotonin 2B (5HT2B) contractile receptor in the rat stomach fundus” (J Med Chem, 1996).
pKi: −log10 of the molar value.

Assays:
[1] = biological target: 5-hydroxytryptamine receptor 2B (Rattus norvegicus) (UniProt P30994); assay: Binding affinity analysed for 5-HT 2B receptor in rat stomach fundus; type: tissue-based
In short: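 Rat stomach fundus strips (5HT2B): isometric contraction recorded as grams of force. Control cumulative serotonin concentration–response curve, then 1 h incubation with a single antagonist concentration per tissue, then serotonin curve repeated. K_B = [B]/(dose ratio − 1), where dose ratio is agonist ED50 with antagonist over control ED50. Reported as −log K_B.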

[2] = biological target: Serotonin receptor 2a and 2b (5HT2A and 5HT2B) (Rattus norvegicus) (UniProt P30994+P14842); assay: Relative binding to serotonin receptors 5-HT-2B and 5-HT-2A (Ratio of […] Ki); type: protein assay
[3] = biological target: T1, 5-hydroxytryptamine receptor 2A (Rattus norvegicus, UniProt P14842); assay: Binding affinity for 5-HT 2A in rat […]; type: tissue-based
[4] = organism: Rattus norvegicus; assay: Relative binding to serotonin receptors 5-HT-2B to 5-HT2C (Ratio of […] Ki)
[5] = biological target: 5-HT2C receptor (Mus musculus); assay: Binding affinity towards 5-HT 2C receptor of mouse
[6] = biological target: 5-hydroxytryptamine receptor 2A (Rattus norvegicus) (UniProt P14842); assay: Binding affinity analysed towards 5-HT 2A in rat jugular vein
In short: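 Rat external jugular vein (5HT2A), cannulated in situ and kept in Krebs' bicarbonate buffer; isometric contraction recorded. Control cumulative serotonin curve, 1 h with one antagonist concentration per tissue, serotonin curve repeated. K_B = [B]/(dose ratio − 1) from the agonist ED50 shift. Expressed as −log K_B.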

[7] = biological target: 5-hydroxytryptamine receptor 2A (Rattus norvegicus) (UniProt P14842)
[8] = biological target: 5-hydroxytryptamine receptor 2A (Rattus norvegicus) (UniProt P14842); remark: listed apart in the source
[9] = biological target: T1, 5-hydroxytryptamine receptor 2A; assay: Binding affinity analysed on 5-HT 2A in rat […].; type: tissue-based

T1 sequence (P14842 whole entry): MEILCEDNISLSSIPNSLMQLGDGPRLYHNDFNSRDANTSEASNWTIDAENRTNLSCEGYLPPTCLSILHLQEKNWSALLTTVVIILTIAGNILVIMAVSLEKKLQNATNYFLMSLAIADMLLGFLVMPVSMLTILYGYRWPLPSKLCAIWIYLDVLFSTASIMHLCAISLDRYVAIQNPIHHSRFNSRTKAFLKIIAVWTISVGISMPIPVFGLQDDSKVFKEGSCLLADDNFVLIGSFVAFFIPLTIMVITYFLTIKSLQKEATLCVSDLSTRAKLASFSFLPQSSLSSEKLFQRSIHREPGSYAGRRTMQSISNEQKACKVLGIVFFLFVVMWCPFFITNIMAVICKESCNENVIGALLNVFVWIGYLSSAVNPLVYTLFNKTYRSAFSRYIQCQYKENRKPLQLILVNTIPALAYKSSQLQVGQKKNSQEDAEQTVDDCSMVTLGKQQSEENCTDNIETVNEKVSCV
Chain of 5-hydroxytryptamine receptor 2A (Rattus norvegicus) (P14842 whole entry): as above
Chain of Serotonin receptor 2a and 2b (5HT2A and 5HT2B) (Rattus norvegicus) (P14842 whole entry, looked up): as the sequence (P14842 whole entry) above
Chain of Serotonin receptor 2a and 2b (5HT2A and 5HT2B) (Rattus norvegicus) (P30994 whole entry, looked up): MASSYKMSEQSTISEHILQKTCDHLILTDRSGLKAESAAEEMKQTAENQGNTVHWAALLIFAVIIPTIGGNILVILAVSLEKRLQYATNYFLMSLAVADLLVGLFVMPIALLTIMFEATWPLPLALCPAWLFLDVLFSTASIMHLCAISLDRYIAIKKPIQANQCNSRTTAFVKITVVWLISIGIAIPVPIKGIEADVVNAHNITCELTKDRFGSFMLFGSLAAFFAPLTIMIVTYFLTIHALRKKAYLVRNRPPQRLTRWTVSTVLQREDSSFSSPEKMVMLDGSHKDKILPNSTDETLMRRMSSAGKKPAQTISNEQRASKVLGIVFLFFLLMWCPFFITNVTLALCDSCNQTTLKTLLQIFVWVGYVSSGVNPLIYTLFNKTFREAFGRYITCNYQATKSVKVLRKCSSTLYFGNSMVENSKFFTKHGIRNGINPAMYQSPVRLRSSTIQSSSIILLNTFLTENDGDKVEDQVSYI
Chain of 5-hydroxytryptamine receptor 2B (Rattus norvegicus) (P30994 whole entry): as the sequence (P30994 whole entry, looked up) above

## COc1ccc(CC2NCCc3c2[nH]c2ccc(F)cc32)cc1OC (stereo unspecified)
[1]
  -Log KB: 8.49

## COc1ccc(CC2NCCc3c2[nH]c2ccc(C)c(F)c32)cc1OC (stereo unspecified)
[1]
  -Log KB: 9.3

## COc1ccc(CC2(C)NCCc3c2[nH]c2ccc(C)cc32)cc1OC (stereo unspecified)
[1]
  -Log KB: < 7.52

## COc1ccc(CC2NCCc3c2[nH]c2c(Br)cc(C)cc32)cc1OC (stereo unspecified)
[1]
  -Log KB: 8.92

## COc1ccc(CC2NCCc3c2[nH]c2c(C)cc(C)cc32)cc1OC (stereo unspecified)
[1]
  -Log KB: 9.61

## COc1ccc(CC2NCCc3c2[nH]c2ccc(C4CCCCC4)cc32)cc1OC (stereo unspecified)
[1]
  -Log KB: < 7.5

## COc1ccc(CC2NCCc3c2[nH]c2ccc(C(C)C)cc32)cc1OC (stereo unspecified)
[1]
  -Log KB: 8.5

## COc1ccc(CC2NCCc3c2[nH]c2ccc(OCc4ccccc4)cc32)cc1OC (stereo unspecified)
[1]
  -Log KB: 6.73

## COc1ccc(CC2NCCc3c2[nH]c2c3ccc3ccccc32)cc1OC (stereo unspecified)
[1]
  -Log KB: 9.22

## Cc1ccc2[nH]c3c(c2c1)CCNC3Cc1cccc(C(F)(F)F)c1 (stereo unspecified)
[1]
  -Log KB: 8.91

## Cc1ccc2[nH]c3c(c2c1)CCNC3CC1CCCCC1 (stereo unspecified)
[1]
  -Log KB: 8.32

## Cc1ccc2[nH]c3c(c2c1)CCN(C)C3Cc1cccc2ccccc12 (stereo unspecified)
[1]
  -Log KB: 7.52

## COc1ccc(CC2NCCc3c2[nH]c2ccc(C)cc32)c(Br)c1OC (stereo unspecified)
[2]
  Ratio: 83.2
[3]
  pKi: 7.78
[1]
  -Log KB: 9.7
[4]
  Ratio: 93.3
[5]
  pKi: 7.73

## COc1ccc(CC2NCCc3c2[nH]c2ccc(Br)cc32)cc1OC (stereo unspecified)
[1]
  -Log KB: 8.8

## COc1ccc(CC2c3c(c4cc(C)ccc4n3C)CCN2C)c(Cl)c1OC (stereo unspecified)
[1]
  -Log KB: < 7.52

## c1ccc2cc(CC3NCCc4c3[nH]c3ccccc43)ccc2c1 (stereo unspecified)
[1]
  -Log KB: 7.84

## COc1cc(CC2NCCc3c2[nH]c2ccc(C)cc32)cc([N+](=O)[O-])c1OC (stereo unspecified)
[1]
  -Log KB: 8.55

## COc1ccc(CC2NCCc3c2[nH]c2ccccc32)cc1 (stereo unspecified)
[1]
  -Log KB: 8.09

## COc1ccc(C2NCCc3c2[nH]c2ccccc32)cc1OC (stereo unspecified)
[1]
  -Log KB: < 6.53

## CCCc1ccc2[nH]c3c(c2c1)CCNC3Cc1ccc(OC)c(OC)c1 (stereo unspecified)
[1]
  -Log KB: 8.64

## COc1ccc2c3c([nH]c2c1)C(Cc1ccc(OC)c(OC)c1)NCC3 (stereo unspecified)
[1]
  -Log KB: 7.31

## CCc1ccc2[nH]c3c(c2c1)CCNC3Cc1ccc(OC)c(OC)c1 (stereo unspecified)
[1]
  -Log KB: 9.46

## COc1cc(CC2NCCc3c2[nH]c2ccc(C)cc32)cc(N)c1OC (stereo unspecified)
[1]
  -Log KB: 8.89

## COc1ccc(CC2NCCc3c2[nH]c2c(F)cc(F)cc32)cc1OC (stereo unspecified)
[1]
  -Log KB: 9.6

## COc1ccc(CC2NCCc3c2[nH]c2ccc(C)cc32)c(N)c1OC (stereo unspecified)
[1]
  -Log KB: 9.02

## COc1ccc(CN2CCc3c([nH]c4ccccc34)C2)cc1OC
[1]
  -Log KB: < 5.52

## COc1ccc(CC2NCCc3c2[nH]c2cc(C)cc(C)c32)cc1OC (stereo unspecified)
[1]
  -Log KB: 9.34

## COc1ccc(CCC2NCCc3c2[nH]c2ccccc32)cc1OC (stereo unspecified)
[1]
  -Log KB: 7.07

## COc1ccc(CC2NCCc3c2[nH]c2ccc(I)cc32)cc1OC (stereo unspecified)
[1]
  -Log KB: 9.52

## Cc1ccc2[nH]c3c(c2c1)CCNC3Cc1ccc(F)c(F)c1 (stereo unspecified)
[1]
  -Log KB: 8.47

## COc1ccc(CC2NCCc3c2[nH]c2ccc(C)cc32)c([N+](=O)[O-])c1OC (stereo unspecified)
[1]
  -Log KB: 9.16

## COc1ccc(CC2NCCc3c2[nH]c2c(Br)c(C)ccc32)cc1OC (stereo unspecified)
[2]
  Ratio: 3.09
[3]
  pKi: 8.53
[1]
  -Log KB: 9.02
[4]
  Ratio: 2.14
[5]
  pKi: 8.69

## Cc1ccc(CC2NCCc3c2[nH]c2ccccc32)cc1 (stereo unspecified)
[1]
  -Log KB: 7.84

## COc1ccc(CC2NCCc3c2[nH]c2ccc(Cl)cc32)cc1OC (stereo unspecified)
[1]
  -Log KB: 8.36

## Cn1ccc2cc(NC(=O)Nc3cccnc3)ccc21
[2]
  Ratio: > 158
[3]
  pKi: < 5.20
[1]
  -Log KB: 7.4
[4]
  Ratio: 3.5

## Cc1cc(Br)c2c(c1)C1CCNC(Cc3cccc4ccccc34)C1N2 (stereo unspecified)
[1]
  -Log KB: 8.82

## Clc1ccc(CC2NCCc3c2[nH]c2ccccc32)cc1Cl (stereo unspecified)
[1]
  -Log KB: 8.22

## c1ccc2c3c([nH]c2c1)CNCC3
[1]
  -Log KB: < 5.52

## c1ccc2c3c([nH]c2c1)C(Cc1ccc2c(c1)OCO2)NCC3 (stereo unspecified)
[1]
  -Log KB: 8.4

## COc1ccc(CC2NCCc3c2[nH]c2ccccc32)cc1OC (stereo unspecified)
[2]
  Ratio: 97.7
[3]
  pKi: 7.18
[1]
  -Log KB: 9.17
[4]
  Ratio: 186
[5]
  pKi: 6.90
[6]
  -Log KB: 7.43

## COC(=O)[C@@H]1[C@H]2C[C@H]3c4[nH]c5ccccc5c4CCN3C[C@@H]2CC[C@@H]1O
[7]
  -Log KB: 6.37
[1]
  -Log KB: 6.92

## COc1cc(CC2NCCc3c2[nH]c2ccccc32)cc(OC)c1OC (stereo unspecified)
[1]
  -Log KB: 8.1

## CCCCc1ccc2[nH]c3c(c2c1)CCNC3Cc1ccc(OC)c(OC)c1 (stereo unspecified)
[1]
  -Log KB: < 7.5

## COc1ccc2[nH]c3c(c2c1)CCNC3Cc1ccc(OC)c(OC)c1 (stereo unspecified)
[1]
  -Log KB: 8.48

## Brc1cccc2c1NC1C(Cc3cccc4ccccc34)NCCC21 (stereo unspecified)
[1]
  -Log KB: 9.1

## Cc1ccc2c(c1Br)NC1C(Cc3cccc4ccccc34)NCCC21 (stereo unspecified)
[1]
  -Log KB: 8.56

## COc1ccc(CC2NCCc3c2[nH]c2ccc(C)cc32)c(Cl)c1OC (stereo unspecified)
[3]
  pKi: 7.71
[1]
  -Log KB: 9.8
[8]
  -Log KB: 8.14

## COc1ccc(CC2NCCc3c2[nH]c2ccc(-c4ccccc4)cc32)cc1OC (stereo unspecified)
[1]
  -Log KB: < 7

## Cc1ccc2[nH]c3c(c2c1)CCNC3Cc1cc(F)cc(F)c1 (stereo unspecified)
[1]
  -Log KB: 9.05

## COc1cc(CC2NCCc3c2[nH]c2ccc(C)cc32)cc(I)c1OC (stereo unspecified)
[1]
  -Log KB: 8.12

## c1ccc2c3c([nH]c2c1)[C@@H]1C[C@@H]2CCCC[C@H]2CN1CC3
[1]
  -Log KB: 7.26

## COc1ccc(CC2NCCc3c2[nH]c2ccc(C)cc32)cc1F (stereo unspecified)
[1]
  -Log KB: 9.42

## COc1ccc(OC)c(CC2NCCc3c2[nH]c2ccccc32)c1 (stereo unspecified)
[1]
  -Log KB: 7.75

## COc1ccc(CC2NCCc3c2[nH]c2c(C)c(C)ccc32)cc1OC (stereo unspecified)
[2]
  Ratio: 115
[3]
  pKi: 8.06
[1]
  -Log KB: 10.1
[4]
  Ratio: 102
[5]
  pKi: 8.11

## COc1ccc(CC2NCCc3c2[nH]c2ccc(C)cc32)cc1OC (stereo unspecified)
[3]
  pKi: 7.65

## COc1cccc2c1NC1C(Cc3cccc4ccccc34)NCCC21 (stereo unspecified)
[1]
  -Log KB: 9.72

## Cn1ccc2cc3c(cc21)CCN3C(=O)Nc1cccnc1
[1]
  -Log KB: 8.48

## Cc1ccc2[nH]c3c(c2c1)CCNC3Cc1ccc(C)c(C)c1 (stereo unspecified)
[1]
  -Log KB: 9.06

## CCOc1ccc(CC2NCCc3c2[nH]c2ccccc32)cc1OCC (stereo unspecified)
[1]
  -Log KB: 8.57

## COC1=CC=C(CC2NCCc3c2n(C)c2ccc(C)cc32)CC1OC (stereo unspecified)
[1]
  -Log KB: < 7.52

## COc1ccc(CC2NCCc3c2[nH]c2ccc(SC)cc32)cc1OC (stereo unspecified)
[1]
  -Log KB: 9.56

## COc1cccc(CC2NCCc3c2[nH]c2ccccc32)c1 (stereo unspecified)
[1]
  -Log KB: 8.04

## COc1ccc(CC2NCC(C)c3c2[nH]c2c(C)cccc32)cc1OC (stereo unspecified)
[1]
  -Log KB: 9.29

## Clc1ccc2c(c1)C1CCNC(Cc3cccc4ccccc34)C1N2 (stereo unspecified)
[1]
  -Log KB: 9.16

## O=C(O)c1ccc2c(c1)C1CCNC(Cc3cccc4ccccc34)C1N2 (stereo unspecified)
[1]
  -Log KB: < 7.5

## c1ccc2c(CC3NCCc4c3[nH]c3ccccc43)cccc2c1 (stereo unspecified)
[1]
  -Log KB: 9.35

## COc1ccc(CC2c3[nH]c4ccc(C)cc4c3CCN2C)c(Cl)c1OC (stereo unspecified)
[1]
  -Log KB: 8.4

## COc1cc2c(cc1OC)CN1CCc3c([nH]c4ccccc34)[C@@H]1C2
[1]
  -Log KB: < 6.52

## Cc1cc(NC(=O)Nc2ccc3c(ccn3C)c2)sn1
[1]
  -Log KB: 7.95

## CN1CC[C@@H]2CN3CCc4cccc(c43)[C@@H]2C1
[1]
  -Log KB: 7.34
[9]
  pKi: 6.20

## COc1ccc(CC2NCCc3c2[nH]c2ccc(C)cc32)cc1O (stereo unspecified)
[1]
  -Log KB: 9.23

## c1ccc(CC2NCCc3c2[nH]c2ccccc32)cc1 (stereo unspecified)
[1]
  -Log KB: 7.61

## COc1ccc(CC2NCCc3c2[nH]c2ccccc32)c(Cl)c1OC (stereo unspecified)
[1]
  -Log KB: 9.27

## COc1ccc(CC2NCCc3c2[nH]c2cc(C)c(C)cc32)cc1OC (stereo unspecified)
[3]
  pKi: 8.33
[1]
  -Log KB: 9.71

## COc1ccc(CC2NCCc3c2[nH]c2c(C)cccc32)cc1OC (stereo unspecified)
[1]
  -Log KB: 9

## CCc1ccc2c(c1)C1CCNC(Cc3cccc4ccccc34)C1N2 (stereo unspecified)
[1]
  -Log KB: 9.65
